ChEMBL document CHEMBL1909555, “Synthesis and antimalarial activity of thioetherhydroxyethylsulfonamides, potential aspartyl protease inhibitors, Part 3” (Eur J Med Chem, 2011)
Converted amounts (≈) assume the structure as drawn.

Key:
[1] = Cytotoxicity against human HepG2 cells after 24 hrs by MTT assay; assay type: cell-based; conditions: read-out: LD50
In short: (§1)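 Trypsinized cells seeded at 5 × 10³/well and allowed to adhere 18 h. Compounds added at varied concentrations for 24 h. MTT then added for 3 h, formazan dissolved in DMSO, absorbance read at 570 and 630 nm. Viability taken as % of untreated control after background subtraction, and LD50 derived.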

[2] = system: Plasmodium falciparum; assay: Antimalarial activity against chloroquine resistant, mefloquine sensitive Plasmodium falciparum W2 infected in human erythrocytes by [3H]-hypoxanthine incorporation assay; assay type: functional, organism-based
[3] = Cytotoxicity against african green monkey BGMK cells after 24 hrs by MTT assay; assay type: cell-based; conditions: chlorocebus aethiops, read-out: LD50; in short: as §1

Row | Compound | CC50 at 24 h [1] | IC50 [2] | CC50 at 24 h [3]
1 | O=S(=O)(N[C@@H](Cc1ccccc1)[C@H](O)CSc1ncccn1)c1ccc(Br)cc1 | 101 µg/mL (≈ 204 µM) | 25 µg/mL (≈ 50.6 µM) | 99 µg/mL (≈ 200 µM)
2 | CC(C)(C)OC(=O)N[C@@H](Cc1ccccc1)[C@H](O)CSc1ncccn1 | 197 µg/mL (≈ 525 µM) | > 50 µg/mL | 170 µg/mL (≈ 453 µM)
3 | CC(C)(C)OC(=O)N[C@@H](Cc1ccccc1)[C@H](O)CSc1ccccn1 | > 200 µg/mL | 31.7 µg/mL (≈ 84.6 µM) | > 200 µg/mL
4 | O=[N+]([O-])c1ccc(S(=O)(=O)N[C@@H](Cc2ccccc2)[C@H](O)CSc2ccccn2)cc1 | > 200 µg/mL | > 50 µg/mL | > 200 µg/mL
5 | Cc1ccc(S(=O)(=O)N[C@@H](Cc2ccccc2)[C@H](O)CSc2ccccn2)cc1 | 191 µg/mL (≈ 446 µM) | > 50 µg/mL | 192 µg/mL (≈ 448 µM)
6 | O=[N+]([O-])c1ccc(S(=O)(=O)N[C@@H](Cc2ccccc2)[C@H](O)CSc2ncccn2)cc1 | > 200 µg/mL | 15 µg/mL (≈ 32.6 µM) | > 200 µg/mL
